Experimental data: ChEMBL document CHEMBL1133719, “Synthesis and preliminary biological evaluations of CC-1065 analogues: effects of different linkers and terminal amides on biological activity” (J Med Chem, 2000)
Where “and” joins values, the source holds several entries; their conditions need not be identical. Identical values can stand only once.

How the values were obtained:
786-0 = assay: Cytotoxicity against NCI tumor panel, 786-0 renal cancer cell line; format: functional, cell-based; details: Homo sapiens
Outline: (§1)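 NCI cell-line panel screen run by the National Cancer Institute; sulforhodamine B (SRB) readout after 48-h drug incubation.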

A549 = assay: Cytotoxicity against NCI tumor panel, A-549/ATCC non small-cell lung cancer cell line; format: functional, cell-based; details: Homo sapiens; outline: as §1
ACHN = assay: Cytotoxicity against NCI tumor panel, ACHN renal cancer cell line; format: functional, cell-based; details: Homo sapiens; outline: as §1
CCRF-CEM = assay: Cytotoxicity against NCI tumor panel, CCRF-CEM leukemia cell line; format: functional, cell-based; details: Homo sapiens; outline: as §1
CAKI-1 = assay: Cytotoxicity against NCI tumor panel, CAKI-1 renal cancer cell line; format: functional, cell-based; details: Homo sapiens; outline: as §1
COLO 205 = assay: Cytotoxicity against NCI tumor panel, COLO 205 colon cancer cell line; format: functional, cell-based; details: Homo sapiens; outline: as §1
DU-145 = assay: Cytotoxicity against NCI tumor panel, DU145 prostate cancer cell line; format: functional, cell-based; details: Homo sapiens; outline: as §1
EKVX = assay: Cytotoxicity against NCI tumor panel, EKVX non small-cell lung cancer cell line; format: functional, cell-based; details: Homo sapiens; outline: as §1
HCC 2998 = assay: Cytotoxicity against NCI tumor panel, HCC_2998 colon cancer cell line; format: functional, cell-based; details: Homo sapiens; outline: as §1
K562 = assay: Cytotoxicity against NCI tumor panel, K-562 leukemia cell line; format: functional, cell-based; details: Homo sapiens
Outline: (§2)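 Performed by NCI with the sulforhodamine B (SRB) method on its human tumour cell panel, using a 48-h drug incubation.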

IGROV-1 = assay: Cytotoxicity against NCI tumor panel, IGROV1 ovarian cancer cell line; format: functional, cell-based; details: Homo sapiens; outline: as §2
MDA-MB-231 = assay: Cytotoxicity against NCI tumor panel, MDA-MB-231/ATCC breast cancer cell line; format: functional, cell-based; details: Homo sapiens; outline: as §2
Mus musculus [1] = assay: Haematological effects in mice dose administered intraperitoneally; format: functional
Outline: (§3)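 Non-tumor-bearing female CDF1 mice, 10 per group. Drugs were dissolved in DMSO, diluted in 30% DMSO/0.5% glucose, and given as a single ip dose on day 1 (doses per kg). Blood was sampled on day 27 for WBC, platelet, RBC and MCHC counts. Values are medians of 10 mice.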

MOLT-4 = assay: Cytotoxicity against NCI tumor panel, MOLT-4 leukemia cell line; format: functional, cell-based; details: Homo sapiens; outline: as §2
MCF7 = assay: Cytotoxicity against NCI tumor panel, MCF-7 breast cancer cell line; format: functional, cell-based; details: Homo sapiens; outline: as §2
Mus musculus [2] = species: Mus musculus; assay: Mice bearing B16BL6 leukemia at a dose 100; format: functional; details: in the assay text read “melanoma” for “leukemia”
Outline: (§4)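 Female BDF1 mice (4-6 weeks old, 8 per group) were inoculated ip with 10⁶ B16BL6 melanoma cells on day 0. Drugs in dimethylacetamide were diluted in DMA:Cremophor:water (1:5:44) and given ip at 0.1 mL on days 1, 5 and 9 (doses per kg). Read-outs were %ILS = (T/C − 1) × 100 on median survival of dying animals only, mean body weight change from day 1 to day 10 (g/mouse), and 90-day survivors.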

Mus musculus [3] = assay: Antitumor activity was tested in mice and percent increase of life span at a dose of 50 ug/kg was reported; format: functional
Outline: (§5)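 B16BL6 cells were cultured as monolayers, and 10⁶ cells were injected ip on day 0 into female BDF1 mice (4-6 weeks, 8 per group). Drug in dimethylacetamide was diluted in DMA/Cremophor/water (1:5:44) and 0.1 mL given ip on days 1, 5 and 9. %ILS came from median survival of dying animals; 90-day survivors were counted; mean weight change covered days 1-10.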

Mus musculus [4] = species: Mus musculus; assay: Hematological effects in female CDF1 mice at the dose of 50 ug, in platelet cells; format: functional; outline: as §3
Mus musculus [5] = species: Mus musculus; assay: Mean corpuscular haemoglobin concentration; format: functional
Outline: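 Non-tumour-bearing female CDF1 mice, 10 per group. Drug was dissolved in DMSO, diluted in 30% DMSO/0.5% glucose, and given as a single ip dose on day 1. Blood was sampled on day 27 for WBC, platelet, RBC and MCHC measurements. Values are medians of 10 mice, with saline or vehicle controls.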

Mus musculus [6] = assay: Antitumor activity in BDF1 male mice bearing L1210 Leukemia at a dose of 25 ug/kg; survivors for 30 days was reported; format: functional
Outline: (§6)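 Male BDF1 mice, 4-6 weeks old, 6 per group, were given 10⁵ L1210 cells ip on day 0. Drug in DMF was diluted in 30% DMSO/0.5% glucose and given ip on days 1, 5 and 9. %ILS = (T/C − 1) × 100 on median survival of dying animals only; 30-day survivors noted separately. Group weight change was taken from day 0 to the lowest-weight day.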

Mus musculus [7] = assay: Antitumor activity in BDF1 male mice bearing L1210 Leukemia at a dose of 42 ug/kg; survivors for 30 days was reported; format: functional; outline: as §6
Mus musculus [8] = assay: Antitumor activity in mice bearing B16BL6 melanoma at a dose of 100 ug/kg; survivors for 90 days was reported; format: functional; outline: as §5
Mus musculus [9] = species: Mus musculus; assay: Hematological effects in female CDF1 mice at the dose of 50ug, in white blood cells; format: functional; outline: as §3
Mus musculus [10] = species: Mus musculus; assay: Mean body weight change between 1-10 days; format: functional; outline: as §4
Mus musculus [11] = species: Mus musculus; assay: Body weight change between days 0 and the day when the animal weight was the lowest; format: functional; outline: as §6
OVCAR-8 = assay: Cytotoxicity against NCI tumor panel, OVCAR-8 ovarian cancer cell line; format: functional, cell-based; details: Homo sapiens; outline: as §2
NCI-H522 = assay: Cytotoxicity against NCI tumor panel, NCI-H522 non small-cell lung cancer cell line; format: functional, cell-based; details: Homo sapiens; outline: as §2
NCI/ADR-RES = assay: Cytotoxicity against NCI tumor panel, NCI/ADR-RES breast cancer cell line; format: functional, cell-based; details: Homo sapiens; outline: as §2
NCI-H322M = assay: Cytotoxicity against NCI tumor panel, NCI-H322M non small-cell lung cancer cell line; format: functional, cell-based; details: Homo sapiens; outline: as §2
NCI-H460 = assay: Cytotoxicity against NCI tumor panel, NCI-H460 non small-cell lung cancer cell line; format: functional, cell-based; details: Homo sapiens; outline: as §2
OVCAR-3 = assay: Cytotoxicity against NCI tumor panel, OVCAR-3 ovarian cancer cell line; format: functional, cell-based; details: Homo sapiens; outline: as §2
RPMI-8226 = assay: Cytotoxicity against NCI tumor panel, RPMI-8226 leukemia cell line; format: functional, cell-based; details: Homo sapiens; outline: as §2
SF-295 = assay: Cytotoxicity against NCI tumor panel, SF-295 CNS cancer cell line; format: functional, cell-based; details: Homo sapiens; outline: as §2
SNB-75 = assay: Cytotoxicity against NCI tumor panel, SNB-75 CNS cancer cell line; format: functional, cell-based; details: Homo sapiens; outline: as §2
SN12C = assay: Cytotoxicity against NCI tumor panel, SN12C renal cancer cell line; format: functional, cell-based; details: Homo sapiens; outline: as §2
SF-539 = assay: Cytotoxicity against NCI tumor panel, SF-539 CNS cancer cell line; format: functional, cell-based; details: Homo sapiens; outline: as §2
SK-OV-3 = assay: cytotoxicity against NCI tumor panel, SK-OV-3 ovarian cancer cell line; format: functional, cell-based; details: Homo sapiens; outline: as §2
SK-MEL-5 = assay: Cytotoxicity against NCI tumor panel, SKMEL-5 melanoma cancer cell line; format: functional, cell-based; details: Homo sapiens; outline: as §2
SW-620 = assay: Cytotoxicity against NCI tumor panel, SW_620 colon cancer cell line; format: functional, cell-based; details: Homo sapiens; outline: as §2
TK-10 = assay: Cytotoxicity against NCI tumor panel, TK10 renal cancer cell line; format: functional, cell-based; details: Homo sapiens; outline: as §2
HCT-15 = assay: Cytotoxicity against NCI tumor panel, HCT-15 colon cancer cell line; format: functional, cell-based; details: Homo sapiens; outline: as §1
UO-31 = assay: Cytotoxicity against NCI tumor panel, U031 renal cancer cell line; format: functional, cell-based; details: Homo sapiens; outline: as §2
[12] = Minimal drug concentration necessary to inhibit incorporation of [3H]thymidine in U937 Leukemia cells; format: functional, cell-based, Homo sapiens
UACC-257 = assay: Cytotoxicity against NCI tumor panel, UACC-257 melanoma cancer cell line; format: functional, cell-based; details: Homo sapiens; outline: as §2
UACC-62 = assay: Cytotoxicity against NCI tumor panel, UACC-62 melanoma cancer cell line; format: functional, cell-based; details: Homo sapiens; outline: as §2
Mus musculus [13] = species: Mus musculus; assay: Mean body weight change

CC(=O)Nc1ccc2[nH]c(C(=O)Nc3ccc4[nH]c(C(=O)N5CC(CCl)c6c5cc(O)c5ccccc65)cc4c3)cc2c1 (stereo unspecified)
IC50 (786-0): 1.66 nM | IC50 (A549): 1.49 nM | IC50 (ACHN): 1.28 nM | IC50 (CCRF-CEM): 3.14 nM | IC50 (CAKI-1): 4.27 nM | IC50 (COLO 205): 2.99 nM | IC50 (DU-145): 0.982 nM | IC50 (EKVX): 2.39 nM | IC50 (HCC 2998): 4.03 nM | IC50 (K562): 3.76 nM | IC50 (IGROV-1): 1.01 nM | IC50 (MDA-MB-231): 5.97 nM | Dose (Mus musculus [1]): 0.05 mg/kg | IC50 (MOLT-4): 0.375 nM | IC50 (MCF7): 0.476 nM | Dose (Mus musculus [2]): 0.1 mg/kg | ILS at 0.05 mg/kg (Mus musculus [3]): 59% | Platelet (Mus musculus [4]): 1.1 10e6 ul-1 | MCHC (Mus musculus [5]): 36.7 g/dL | No. of survivors (Mus musculus [6]): 0 | No. of survivors (Mus musculus [7]): 0 | No. of survivors (Mus musculus [8]): 1 | WBC (Mus musculus [9]): 13.1 10e3 ul-1 | Weight (Mus musculus [10]): 1.1 g and 0.3 g and 0.9 g | Weight (Mus musculus [11]): 23% | IC50 (OVCAR-8): 1.6 nM | IC50 (NCI-H522): 0.238 nM | IC50 (NCI/ADR-RES): 8.56 nM | IC50 (NCI-H322M): 2.13 nM | IC50 (NCI-H460): 1.48 nM | IC50 (OVCAR-3): 3.51 nM | IC50 (RPMI-8226): 8.98 nM | IC50 (SF-295): 2.64 nM | IC50 (SNB-75): 0.513 nM | IC50 (SN12C): 3.01 nM | IC50 (SF-539): 1.24 nM | IC50 (SK-OV-3): 4.33 nM | IC50 (SK-MEL-5): 1.11 nM | IC50 (SW-620): 2.36 nM | IC50 (TK-10): 3.13 nM | IC50 (HCT-15): > 10 nM | IC50 (UO-31): 4.05 nM | IC50 [12]: 0.4 nM | IC50 (UACC-257): 2.46 nM | IC50 (UACC-62): 0.419 nM | Weight (Mus musculus [13]): 16%
